Screening results: PubChem BioAssay, several laboratories
PPC-1+TRAIL kill – compounds killing PPC-1 cancer cells with TRAIL present, primary screen, TRAIL potentiator project, ATPLite luminescence, uHTS; PPC-1 cells + TRAIL, ATPLite viability luminescence; cell killing (% activity), % at 4 µM or 5 µM; 220,000 tested, 0.41% active; AID 1443, 2008;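 active = cell killing above 50% in the first pass at 4 µM, then a duplicate retest at 5 µM averaging 50% or more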;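 note: plate controls were cells with TRAIL plus DMSO for no effect and medium-only wells lacking cells for full effect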
NF-kB neuron act – activators of NF-kB expression in neurons, primary screen, cell-based, HTS; 190,000 tested, 1.6% active; human neuronal cells, NF-kB reporter expression; hits give high values; AID 1239, 2008; fold change at 12.5 µM; in the data active = fold change above about 3.3
FLuc act counter – FLuc activators, initial screening, artefact control for FLuc-dependent activation tests, biochemical, ATPlite luminescence. Luciferin 4-monooxygenase (Photinus pyralis), P08659. ATPlite luciferase biochemical, 10 min; 0 = ATP-free wells, 1 = DMSO control. activation factor at 10 µM. 200,000 tested, under 10 active;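 active = luciferase activation factor, scaled between plate controls, of at least 2 with compound at 10 µM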
Target sequence (P08659 whole entry, looked up): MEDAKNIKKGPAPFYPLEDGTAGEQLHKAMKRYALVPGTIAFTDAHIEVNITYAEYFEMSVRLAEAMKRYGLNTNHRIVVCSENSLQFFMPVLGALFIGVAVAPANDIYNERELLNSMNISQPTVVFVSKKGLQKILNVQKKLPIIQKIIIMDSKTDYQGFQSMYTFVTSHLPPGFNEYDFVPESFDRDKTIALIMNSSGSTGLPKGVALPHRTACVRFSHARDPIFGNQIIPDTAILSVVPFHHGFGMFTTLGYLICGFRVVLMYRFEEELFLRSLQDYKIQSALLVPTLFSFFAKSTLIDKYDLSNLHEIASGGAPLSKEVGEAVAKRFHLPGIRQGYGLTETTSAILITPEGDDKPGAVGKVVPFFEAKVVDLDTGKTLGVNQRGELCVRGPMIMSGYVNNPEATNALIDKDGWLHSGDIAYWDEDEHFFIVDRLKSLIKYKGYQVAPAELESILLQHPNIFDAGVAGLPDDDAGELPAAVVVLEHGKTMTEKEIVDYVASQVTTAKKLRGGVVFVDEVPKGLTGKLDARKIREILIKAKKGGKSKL
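Assay system – cell-free luciferase reagent · Medium – PBS-based ATP solution · Dosing – test compounds dosed from 2 mM stocks in 100% DMSO · Timing – 10 min, room temperature · Technique – light output (luminescence) · Measure – luminescence gain marking luciferase activators · Controls – No-ATP low control, compound-free enzyme-plus-ATP high control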
FLuc inh counter – firefly luciferase enzyme inhibitors, primary screen, artefact control for luciferase-based inhibitor screens, biochemical, luminescence, ATPLite | Luciferin 4-monooxygenase (Photinus pyralis), P08659 | inhibition, % at 10 µM | 10 min | 200,000 tested, 1.5% active;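 active = inhibition above about 50% when tested at 10 µM, limit read from the data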
C8 TRAIL sens – viability loss with TRAIL in NB7+C8 cells, primary screen, TRAIL sensitizer project, cell-based, ATPlite luminescence. 360,000 tested, 1% active. inhibition (viability loss, TRAIL sensitization), % at 10 µM;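 active = compounds causing at least 50% loss of cell viability in the single-dose screen, relative to plate controls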
APP 5'UTR act – activators of APP 5'UTR luciferase reporter, primary screen, SH-SY5Y cells; 190,000 tested, 1% active; AID 1276, 2008; activation, % at 2 µM; SH-SY5Y APP 5'UTR luciferase reporter, luminescence; zero percent = DMSO vehicle wells;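 active = activation above a set limit, based on mean plus 3 SD of controls, cut at about 140% in these data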
Starred values were filed as active, the others as inactive; · = no result given. An excerpt weighted towards active compounds, which were near 2.2% of everything screened.

SMILES | PPC-1+TRAIL kill | NF-kB neuron act | FLuc act counter | FLuc inh counter | C8 TRAIL sens | APP 5'UTR act
O=C(Cc1ccccc1)Nc1nc(=O)c2ccccc2s1 | 15 | 1.2 | 1 | -2 | 1 | -2
CCCNC(=O)C1(C)CCN(Cc2ccc(C)c3ccccc23)C1 (centres undefined) | · | · | · | · | 11 | ·
COc1cccc(CN2CCC2(C)C(=O)Nc2ccc3c(c2)OCO3)c1F (centres undefined) | · | · | · | · | 8 | ·
O=C1c2ccccc2C(=O)C1c1ccc(Br)cc1 | · | · | · | · | 14 | ·
COc1ccc([C@@H]2CC(=O)[C@@H]3CN(S(=O)(=O)c4ccc(C)cc4)[C@H](c4ccccc4)C[C@@H]3N2S(=O)(=O)c2ccccc2)cc1 | · | · | · | · | 3 | ·
FC(F)(F)c1ccc(Cl)c(Nc2nnc(-c3ccncc3)s2)c1 | · | · | · | · | 16 | ·
CN(C)c1ccc(N=Nc2ccccc2C(=O)OCC(=O)N(C)C2CCCCC2)cc1 | 27 | 0.94 | 0.3 | 68* | 5 | 9
CCOC(=O)c1cnc2c(-c3ccc(Cl)cc3)cnn2c1C | · | 2.4 | 0.4 | 57* | 51* | 111
COCC(=O)OC1CCn2c1nc1c2C(=O)C(C)=C(NC(C)=O)C1=O (centres undefined) | · | · | · | · | 69* | ·
CCOC(=O)c1c(NC(=O)CC(C)C)sc(C(C)=O)c1C | 10 | 5.9* | 1.1 | -6 | -1 | -14
O=C1O[C@@H](c2ccccc2)C[C@@H](O)C(=O)CCc2ccccc21 | · | · | · | · | -12 | ·
Cc1oc(-c2nc3ccccc3n2C)cc1C(=O)c1ccccc1 | 19 | 2.6 | 0.1 | 90* | 80* | 190*
O=C(c1ccccc1)c1cc(Cl)ccc1N1C(=O)C=CC1=O | 23 | 0.93 | 0.4 | 58* | 2 | -80
O=C1Nc2ccccc2N(C(=O)c2c(F)cccc2F)C1c1nc2ccccc2[nH]1 (centres undefined) | · | · | · | · | 77* | ·
Cc1ccc(Nc2nc(CSc3nnc(-c4ccc(F)cc4)n3C)cs2)cc1 | 33 | 1.1 | 0.2 | 84* | 35 | 21
O=C(CCCCCN1C(=O)c2ccccc2C1=O)Nc1ccc2c(c1)OCCO2 | 4 | 1.1 | 1 | -3 | 37 | 0
COc1ccc(C2CCc3cc4c(cc3C2=NOC(C)=O)OCO4)cc1OC (centres undefined) | · | · | · | · | 4 | ·
COc1ccc(Cn2c(C3CC3)nc3ccc(NC(=O)C4CC4)cc3c2=O)cc1 | 9 | 8.4* | 0.9 | 6 | 26 | 173*
C=CCNc1nc2cc(-c3ccc(C(=O)N4CCOCC4)cc3)sc2c(=O)n1C | · | · | · | · | 18 | ·
COc1cccc(C(=O)Nc2cccc(-c3ccc(N4CCOCC4)nn3)c2)c1 | · | · | · | · | 42 | ·
Cc1ccc(Nc2nc(C3CC3)cs2)cc1 | 22 | 8.8* | 0.3 | 69* | · | 239*
Cc1ccc(/C=N/NC(=O)c2c[nH]c3ccccc23)s1 | 31 | 3.1 | 0.7 | 26 | 16 | 78
COC(=O)c1ccc(-c2nc3ccccc3[nH]2)cc1 | 36 | 7.1* | 0.1 | 91* | 82* | 131
O=C(Nc1ccc(-c2nnn(CC(=O)N3CCN(C(=O)c4ccco4)CC3)n2)cc1)c1ccccc1F | 14 | 1.6 | 0.4 | 56* | · | 4
c1c2c(cc3sc(N4CCCCC4)nc13)OCO2 | 50 | 3.8* | 0.2 | 80* | 47* | 206*
SMILES | PPC-1+TRAIL kill | NF-kB neuron act | FLuc act counter | FLuc inh counter | C8 TRAIL sens | APP 5'UTR act
CC(C)C[C@H]1CNC(=O)C(=O)N1CC1CCN(CC2CCC(C)CC2)CC1 (some centres undefined) | · | · | · | · | 11 | ·
Cc1cc(C(=O)Nc2nc3ccc(Cl)cc3s2)nn1C | 11 | · | · | · | 24 | ·
O=C(/C=C/c1ccc(F)cc1)NC(=S)Nc1ccccc1C(=O)NC1CCCCC1 | 18 | 2.4 | 1 | 0 | 59* | -4
Cc1cc2nc(-c3ccc(C#N)cc3)c(Cc3cccc(F)c3)n2c(C)c1Br | · | · | · | · | -1 | ·
COc1ccc(C2=NN(C(C#N)c3ccc(OC)cc3)C(c3ccccc3)C2)cc1 (centres undefined) | 35 | 6* | 1 | -2 | -1 | 109
COc1ccc(-c2csc(NC(=O)C3=COCCO3)n2)c(OC)c1 | · | · | · | · | -1 | ·
Cc1ccc(Nc2nc(-c3ccc(F)cc3)cs2)nc1 | · | · | · | · | 15 | ·
